Reference: ChEMBL document CHEMBL5303300, “EUbOPEN Chemogenomics Library - Multiplex” (2023)
“And” between values parts separate entries of the source, which are not always exact repeats. Equal values may be shown once.

Tests used:
Assay type in all cases: toxicity, cell-based
U2OS = assay: Multiplex assay against U2OS; conditions: human, number of replicates 2
Outline: (§1)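 Compound was added to live cells that had been stained at seeding with Hoechst33342, BioTracker Green Microtubule Cytoskeleton Dye, MitoTracker Red and Annexin V Alexa Fluor 680, and imaging followed on a CQ1 microscope at 37°C and 5% CO2. CellPathfinder machine-learning gating divided cells into Hoechst high-intensity objects or normal cells, normal cells into healthy, pyknosed or fragmented nuclei, and pyknosed cells into mitotic or apoptotic. Tubulin, mitochondrial-mass and membrane-permeability phenotypes are per cents of healthy-nucleus cells.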

HEK-293T = assay: Multiplex assay against HEK293T; conditions: human, number of replicates 2; outline: as §1
Fibroblast = assay: Multiplex assay against human fibroblast; conditions: number of replicates 2; outline: as §1
[1] = 12 h, 1 µM, compound concentration 1 uM
[2] = 12 h, 10 µM, compound concentration 10 uM
[3] = 24 h, 1 µM, compound concentration 1 uM
[4] = 24 h, 10 µM, compound concentration 10 uM
[5] = 48 h, 1 µM, compound concentration 1 uM
[6] = 48 h, 10 µM, compound concentration 10 uM

## CS(=O)(=O)c1ccc(C(=O)Nc2cccc(COc3ccc(Br)cc3CN3CCC[C@H](O)C3)c2)c(Cl)c1.O=CO
U2OS; [1]
  Population Healthy Nuclei (%): 84% and 83%
  Population Hoechst High Intensity Objects (%): 0%
  Population Pyknosed Nuclei (%): 15%
U2OS; [2]
  Population Apoptotic (%): 66% and 52%
  Population Healthy Nuclei (%): 69% and 75%
  Population Hoechst High Intensity Objects (%): 0%
  Population Pyknosed Nuclei (%): 15% and 18%
U2OS; [3]
  Population Healthy Nuclei (%): 74% and 83%
  Population Hoechst High Intensity Objects (%): 0%
U2OS; [4]
  Population Apoptotic (%): 90%
  Population Healthy Nuclei (%): 65% and 70%
  Population Hoechst High Intensity Objects (%): 0%
U2OS; [5]
  Population Apoptotic (%): 77% and 76%
  Population Healthy Nuclei (%): 53% and 83%
  Population Hoechst High Intensity Objects (%): 0%
  Population Pyknosed Nuclei (%): 19%
U2OS; [6]
  Population Apoptotic (%): 93% and 86%
  Population Healthy Nuclei (%): 43% and 57%
  Population Hoechst High Intensity Objects (%): 0%
  Population Pyknosed Nuclei (%): 34% and 29%
HEK-293T; [1]
  Population Healthy Nuclei (%): 82%
  Population Mitotic Cells (%): 45% and 44%
  Total Cell Count: 629 and 598
HEK-293T; [2]
  Population Healthy Nuclei (%): 85% and 88%
  Population Mitotic Cells (%): 38% and 41%
  Total Cell Count: 549 and 638
HEK-293T; [3]
  Population Healthy Nuclei (%): 83% and 85%
  Population Mitotic Cells (%): 60% and 48%
  Total Cell Count: 967 and 829
HEK-293T; [4]
  Population Healthy Nuclei (%): 83% and 85%
  Population Mitotic Cells (%): 49% and 30%
  Total Cell Count: 569 and 612
HEK-293T; [5]
  Population Healthy Nuclei (%): 82% and 86%
  Population Mitotic Cells (%): 82% and 78%
  Total Cell Count: 2080 and 1482
HEK-293T; [6]
  Population Healthy Nuclei (%): 86% and 84%
  Population Mitotic Cells (%): 62% and 45%
  Total Cell Count: 820 and 907
Fibroblast; [1]
  Population Healthy Nuclei (%): 71% and 60%
  Population Hoechst High Intensity Objects (%): 0%
  Population Mitotic Cells (%): 55% and 58%
  Population Pyknosed Nuclei (%): 17% and 22%
  Total Cell Count: 200 and 202
Fibroblast; [2]
  Population Healthy Nuclei (%): 52% and 60%
  Population Hoechst High Intensity Objects (%): 0%
  Population Mitotic Cells (%): 49% and 62%
  Population Pyknosed Nuclei (%): 18%
  Total Cell Count: 221 and 338
Fibroblast; [3]
  Population Healthy Nuclei (%): 72% and 64%
  Population Hoechst High Intensity Objects (%): 0%
  Population Mitotic Cells (%): 38% and 53%
  Population Pyknosed Nuclei (%): 21%
  Total Cell Count: 214 and 180
Fibroblast; [4]
  Population Healthy Nuclei (%): 50% and 65%
  Population Hoechst High Intensity Objects (%): 0%
  Population Mitotic Cells (%): 35% and 26%
  Population Pyknosed Nuclei (%): 21% and 12%
  Total Cell Count: 261 and 390
Fibroblast; [5]
  Population Healthy Nuclei (%): 73% and 72%
  Population Hoechst High Intensity Objects (%): 0%
  Population Mitotic Cells (%): 20% and 29%
  Population Pyknosed Nuclei (%): 12%
  Total Cell Count: 198 and 185
Fibroblast; [6]
  Population Healthy Nuclei (%): 54% and 63%
  Population Hoechst High Intensity Objects (%): 0%
  Population Mitotic Cells (%): 10% and 9%
  Population Pyknosed Nuclei (%): 7%
  Total Cell Count: 285 and 416
